# Data taken from ChEMBL document CHEMBL5058577, “EUbOPEN Chemogenomics Library 2 (Multiplex)” (2022).
# Tested on: U2OS
# Assay: Multiplex assay against U2OS
# Assay type: toxicity, cell-based
# Conditions: human
# Procedure, shortened: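 Live cells carried four stains from seeding: Hoechst33342, BioTracker Green Microtubule Cytoskeleton Dye, MitoTracker Red and Annexin V Alexa Fluor 680. They were imaged on a CQ1 microscope at 37°C and 5% CO2 after compound addition. Using CellPathfinder machine-learning gating, cells were split into Hoechst high-intensity objects or normal cells, normal cells into healthy, pyknosed or fragmented nuclei, and pyknosed cells into mitotic or apoptotic; tubulin, mitochondrial-mass and membrane-permeability phenotypes are per cents of healthy-nucleus cells.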
# [1] = 12 h, 1 µM, compound concentration 1 uM, replicate 1
# [2] = 12 h, 1 µM, compound concentration 1 uM, replicate 2
# [3] = 12 h, 10 µM, compound concentration 10 uM, replicate 1
# [4] = 12 h, 10 µM, compound concentration 10 uM, replicate 2
# [5] = 24 h, 1 µM, compound concentration 1 uM, replicate 1
# [6] = 24 h, 1 µM, compound concentration 1 uM, replicate 2
# [7] = 24 h, 10 µM, compound concentration 10 uM, replicate 1
# [8] = 24 h, 10 µM, compound concentration 10 uM, replicate 2
# [9] = 48 h, 1 µM, compound concentration 1 uM, replicate 1
# [10] = 48 h, 1 µM, compound concentration 1 uM, replicate 2
# [11] = 48 h, 10 µM, compound concentration 10 uM, replicate 1
# [12] = 48 h, 10 µM, compound concentration 10 uM, replicate 2
compound,measurement,setting,value
C[C@@H]1CC(=O)Nc2cccc(-c3ccc4c(c3)c(-c3cnn(C)c3)nn4C)c2N1,Population Apoptotic (%),[1],92%
same,Population Fragmented Nuclei (%),[1],20%
same,Population Healthy Nuclei (%),[1],73%
same,Population Hoechst High Intensity Objects (%),[1],1%
same,Population Membrane Permeable-Phenotype (%),[1],7%
same,Population Mitochondria Different-Phenotype (%),[1],4%
same,Population Mitotic Cells (%),[1],7%
same,Population Normal (%),[1],98%
same,Population Pyknosed Nuclei (%),[1],6%
same,Population Tubulin-Different-Phenotype (%),[1],6%
same,Total Cell Count,[1],233
same,Population Apoptotic (%),[2],88%
same,Population Fragmented Nuclei (%),[2],16%
same,Population Healthy Nuclei (%),[2],75%
same,Population Membrane Permeable-Phenotype (%),[2],5%
same,Population Mitochondria Different-Phenotype (%),[2],2%
same,Population Mitotic Cells (%),[2],11%
same,Population Pyknosed Nuclei (%),[2],7%
same,Population Tubulin-Different-Phenotype (%),[2],2%
same,Total Cell Count,[2],116
same,Population Apoptotic (%),[3],86%
same,Population Fragmented Nuclei (%),[3],29%
same,Population Healthy Nuclei (%),[3],58%
same,Population Hoechst High Intensity Objects (%),[3],2%
same,Population Membrane Permeable-Phenotype (%),[3],11%
same,Population Mitochondria Different-Phenotype (%),[3],11%
same,Population Mitotic Cells (%),[3],13%
same,Population Normal (%),[3],97%
same,Population Pyknosed Nuclei (%),[3],12%
same,Population Tubulin-Different-Phenotype (%),[3],8%
same,Total Cell Count,[3],235
same,Population Apoptotic (%),[4],33%
same,Population Fragmented Nuclei (%),[4],21%
same,Population Healthy Nuclei (%),[4],74%
same,Population Hoechst High Intensity Objects (%),[4],1%
same,Population Membrane Permeable-Phenotype (%),[4],7%
same,Population Mitochondria Different-Phenotype (%),[4],7%
same,Population Mitotic Cells (%),[4],66%
same,Population Normal (%),[4],98%
same,Population Pyknosed Nuclei (%),[4],4%
same,Total Cell Count,[4],76
same,Population Apoptotic (%),[5],95%
same,Population Fragmented Nuclei (%),[5],20%
same,Population Healthy Nuclei (%),[5],71%
same,Population Hoechst High Intensity Objects (%),[5],2%
same,Population Membrane Permeable-Phenotype (%),[5],5%
same,Population Mitochondria Different-Phenotype (%),[5],2%
same,Population Mitotic Cells (%),[5],4%
same,Population Normal (%),[5],97%
same,Population Pyknosed Nuclei (%),[5],7%
same,Population Tubulin-Different-Phenotype (%),[5],2%
same,Total Cell Count,[5],294
same,Population Apoptotic (%),[6],100%
same,Population Fragmented Nuclei (%),[6],22%
same,Population Healthy Nuclei (%),[6],74%
same,Population Hoechst High Intensity Objects (%),[6],1%
same,Population Membrane Permeable-Phenotype (%),[6],1%
same,Population Mitochondria Different-Phenotype (%),[6],1%
same,Population Mitotic Cells (%),[6],0%
same,Population Normal (%),[6],98%
same,Population Pyknosed Nuclei (%),[6],4%
same,Population Tubulin-Different-Phenotype (%),[6],0%
same,Total Cell Count,[6],152
same,Population Apoptotic (%),[7],90%
same,Population Fragmented Nuclei (%),[7],24%
same,Population Healthy Nuclei (%),[7],63%
same,Population Hoechst High Intensity Objects (%),[7],4%
same,Population Membrane Permeable-Phenotype (%),[7],7%
same,Population Mitochondria Different-Phenotype (%),[7],6%
same,Population Mitotic Cells (%),[7],10%
same,Population Normal (%),[7],95%
same,Population Pyknosed Nuclei (%),[7],11%
same,Population Tubulin-Different-Phenotype (%),[7],3%
same,Total Cell Count,[7],266
same,Population Apoptotic (%),[8],83%
same,Population Fragmented Nuclei (%),[8],15%
same,Population Healthy Nuclei (%),[8],78%
same,Population Hoechst High Intensity Objects (%),[8],1%
same,Population Membrane Permeable-Phenotype (%),[8],6%
same,Population Mitochondria Different-Phenotype (%),[8],1%
same,Population Mitotic Cells (%),[8],16%
same,Population Normal (%),[8],98%
same,Population Pyknosed Nuclei (%),[8],6%
same,Population Tubulin-Different-Phenotype (%),[8],4%
same,Total Cell Count,[8],97
same,Population Apoptotic (%),[9],100%
same,Population Fragmented Nuclei (%),[9],19%
same,Population Healthy Nuclei (%),[9],73%
same,Population Hoechst High Intensity Objects (%),[9],1%
same,Population Membrane Permeable-Phenotype (%),[9],4%
same,Population Mitochondria Different-Phenotype (%),[9],2%
same,Population Mitotic Cells (%),[9],0%
same,Population Normal (%),[9],98%
same,Population Pyknosed Nuclei (%),[9],6%
same,Population Tubulin-Different-Phenotype (%),[9],3%
same,Total Cell Count,[9],437
same,Population Fragmented Nuclei (%),[10],13%
same,Population Healthy Nuclei (%),[10],77%
same,Population Membrane Permeable-Phenotype (%),[10],2%
same,Population Pyknosed Nuclei (%),[10],8%
same,Population Tubulin-Different-Phenotype (%),[10],2%
same,Total Cell Count,[10],224
same,Population Apoptotic (%),[11],100%
same,Population Fragmented Nuclei (%),[11],28%
same,Population Healthy Nuclei (%),[11],65%
same,Population Hoechst High Intensity Objects (%),[11],3%
same,Population Membrane Permeable-Phenotype (%),[11],8%
same,Population Mitochondria Different-Phenotype (%),[11],3%
same,Population Mitotic Cells (%),[11],0%
same,Population Normal (%),[11],96%
same,Population Pyknosed Nuclei (%),[11],5%
same,Population Tubulin-Different-Phenotype (%),[11],5%
same,Total Cell Count,[11],394
same,Population Fragmented Nuclei (%),[12],23%
same,Population Healthy Nuclei (%),[12],71%
same,Population Hoechst High Intensity Objects (%),[12],4%
same,Population Membrane Permeable-Phenotype (%),[12],3%
same,Population Mitochondria Different-Phenotype (%),[12],0%
same,Population Normal (%),[12],95%
same,Population Pyknosed Nuclei (%),[12],4%
same,Population Tubulin-Different-Phenotype (%),[12],3%
same,Total Cell Count,[12],149
